Bioassay records (PubChem BioAssay)
Sampled rows, rich in hits. Any-hit rate of the full collection: about 4.7%.
GRIN3A LBD mod: modulates the human NR3A ligand-binding domain; NR3A LBD differential scanning fluorimetry, Tm shift; 0% = protein alone, 100% = glycine-bound protein; Tm shift relative to glycine control, % at 25 µM; actives 2.5% (n = 340,000); AID 1259313;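 active means melting temperature shift of at least 10% of the positive control shift, at one fixed dose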
ADAM17 inh: ADAM17 inhibition, QFRET primary screen. inhibition, % at 6.95 µM. actives 0.83% (n = 370,000). recombinant ADAM17, EDANS/DABCYL FRET peptide cleavage;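 active means inhibition above the mean of compounds lying between control limits plus 3 SD, set per campaign, cut at about 8.5% in these data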;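 further: 0% = DMSO-only wells as the low control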
Target sequence (P78536 215-824 limits assumed): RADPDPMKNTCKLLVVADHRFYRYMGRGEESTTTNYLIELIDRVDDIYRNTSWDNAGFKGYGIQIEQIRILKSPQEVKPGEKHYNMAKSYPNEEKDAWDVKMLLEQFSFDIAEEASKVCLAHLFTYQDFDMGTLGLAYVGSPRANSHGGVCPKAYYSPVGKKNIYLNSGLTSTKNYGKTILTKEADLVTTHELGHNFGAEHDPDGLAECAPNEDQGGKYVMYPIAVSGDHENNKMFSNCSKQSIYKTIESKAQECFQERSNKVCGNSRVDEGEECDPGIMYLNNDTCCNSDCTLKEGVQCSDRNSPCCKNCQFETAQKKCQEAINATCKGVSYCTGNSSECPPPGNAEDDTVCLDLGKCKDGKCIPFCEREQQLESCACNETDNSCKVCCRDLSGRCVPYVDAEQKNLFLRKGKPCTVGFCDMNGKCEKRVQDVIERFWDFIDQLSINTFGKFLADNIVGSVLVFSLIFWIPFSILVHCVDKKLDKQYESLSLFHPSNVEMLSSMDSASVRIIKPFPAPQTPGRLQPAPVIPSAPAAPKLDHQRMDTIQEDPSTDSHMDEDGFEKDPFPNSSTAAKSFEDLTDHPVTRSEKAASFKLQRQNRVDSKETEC
ADAM10 inh: ADAM10 inhibition, QFRET primary screen. AID 720582. recombinant ADAM10, EDANS/DABCYL FRET peptide cleavage, 3 h. O14672. inhibition, % at 7 µM. actives 0.62% (n = 370,000);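 active means inhibition above a per-campaign cutoff equal to the mean of compounds falling between control-based bounds plus 3 SD, cut at about 20% in these data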;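 further: 0% = DMSO wells while the 100% control is not disclosed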
MPTP inh: permeability transition pore inhibition; actives 1.4% (n = 360,000); isolated mouse mitochondria, Ca2+ swelling absorbance, 30 min; AID 602449; inhibition, % at 10 µM;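 active means inhibition of 50% or more, scaled per plate between neutral and stimulator controls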;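 further: 0% = DMSO wells given calcium and 100% = 1 mM EGTA wells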
SKN-1 block: C. elegans SKN-1 inhibition. C. elegans VP596 Pgst-4::GFP/RFP ratio, acrylamide-induced, 24 h. actives 0.49% (n = 360,000). inhibition, % at 21.8 µM;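 active means interference check ratio from 0.5 to 1.5 plus GFP to RFP signal ratio inhibition reaching or exceeding a fixed threshold, cut at about 30% in these data, passing the limit was not always enough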
MT1-MMP act inh: inhibitors of human MT1-MMP activation; actives 0.061% (n = 360,000); AID 651647; HT1080 RFP-PRO-GFP cells, GFP/RFP ratio fluorescence, overnight; percent of plate control window, DMSO zero; GFP/RFP ratio change, % at 20 µM;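 active means GFP/RFP ratio change of at least 30% with cell ATP level not reduced by more than half and red fluorescence within 50% of control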
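Material – HT1080 RFP-PRO-GFP cells · Control set – DMSO wells and RFP-L50D-GFP cells · Incubation – overnight cell settling, then overnight compound exposure, 37 °C, 5% CO2 · Compound dosing – single-point 20 µM compound, 1% DMSO · Read-out – GFP/RFP fluorescence ratio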
MPTP counter: mitochondrial membrane potential, counter-screen | shares compounds with MPTP inh | actives 78% (n = 5,000) | inhibition, % at 10 µM | isolated mitochondria, Rhodamine 123 fluorescence; in the data active means inhibition above about 22%;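 further: 0% = DMSO vehicle and 100% = positive control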
MPTP abs DR: MPTP inhibition, dose response swelling confirmation | shares compounds with MPTP inh | isolated mitochondria swelling, absorbance | IC50, µM | actives 58% (n = 780) | AID 651561; in the data active means IC50 below about 20 µM
MPTP counter DR: MPTP inhibitor counter-screen activity, dose response | shares compounds with MPTP inh | isolated mitochondria counterscreen, fluorescence read-out | IC50, µM | actives 49% (n = 780); in the data active means IC50 below about 80 µM
* marks the source's active call; other numbers are inactive results; i = inactive; · = not tested or not shown.

SMILES	GRIN3A LBD mod	ADAM17 inh	ADAM10 inh	MPTP inh	SKN-1 block	MT1-MMP act inh	MPTP counter	others
COc1ccc2[nH]c(C(=O)N/N=C/c3ccccc3OC)cc2c1	5.8	-45.2	-57.1	-0.5	7.7	-2.7	·
CCc1ccc(OCC2c3cc(OC)c(OC)cc3CCN2C(=S)NC)cc1 (configuration not stated)	-2.3	0.1	9.9	-10.6	4.0	10.3	·
COc1ccccc1/C=N/NC(=O)c1ccc(Cn2nc([N+](=O)[O-])cc2C)cc1	-2.1	-0.8	4.3	64.6*	5.6	2.8	-0.4	MPTP abs DR=>100;MPTP counter DR=>80
CCOC(=O)c1c(-c2ccccc2)oc2ccc(O)c(CN3CCOCC3)c12	0.9	4.0	7.2	0.2	-25.3	-11.6	·
COc1ccc(S(=O)(=O)Nc2ccccc2C(=O)Nc2nc(-c3ccc(F)cc3)cs2)cc1OC	26.1*	-107.2	-176.5	96.6*	1.6	-17.5	42.3*
Cn1c(N=Nc2ccc(N3CCOCC3)cc2)[n+](C)c2ccccc21	-5.2	3.6	5.8	81.2*	39.5*	7.2	24.7*
CCC(=O)c1ccc(N2CCN(C(=O)COc3ccccc3F)CC2)c(F)c1	-0.3	1.0	5.2	5.3	-4.8	6.7	·
O=C(Nc1ccc(Cl)cc1)Nc1ccccc1CC[N+](=O)[O-]	-4.0	-2.4	-2.6	83.2*	1.7	0.9	85.4*
COc1cc(NC(=S)Nc2ccc(Br)cc2Cl)c(OC)cc1Cl	-1.7	0.7	1.9	90.1*	2.9	1.4	89.2*
CN(C)C(=S)Nc1ccc2c(c1)OCO2	0.4	-2.6	-3.6	-1.8	7.2	-2.5	·
Cc1nc(N)sc1-c1csc(Nc2cc(N(C)C)ccc2Cl)n1	·	-3.0	-2.8	1.7	8.5	4.1	·
O=C(Oc1c(Br)cc([N+](=O)[O-])cc1Br)c1cccnc1	-1.5	1.3	0.0	71.7*	-13.5	7.4	95.6*
COC(=O)c1ccccc1NC(=O)NCC1CCCO1 (configuration not stated)	1.0	-7.2	-15.7	1.8	-5.0	4.1	·
Cc1cc(Nc2cccc(Br)c2)c2ccccc2n1	-2.1	2.5	1.4	83.3*	4.5	9.8	74.5*
COc1ccccc1C(=O)N(Cc1ccccn1)CC1CCCO1 (configuration not stated)	·	6.1	5.3	·	·	·	·
Cc1ccccc1NC(=O)c1sc2nc3c(c(-c4ccco4)c2c1N)CCCC3	-0.4	-1.5	2.1	3.1	21.7	-3.2	·
CC1CC(C)(C)CC2(C1)NC(=O)N(CC(=O)N(C)Cc1nc3ccccc3c(=O)[nH]1)C2=O (configuration not stated)	0.3	-4.5	-6.4	-2.9	18.1	-2.1	·
C=CCn1cccc(C(=O)Nc2ccc(OCC)cc2)c1=O	-1.5	6.2	3.4	-1.6	7.0	3.6	·
NC(=O)c1ccsc1NC(=O)COC(=O)C1=NNC(=O)CC1	-2.6	-1.0	-6.8	0.7	3.7	5.3	·
Cc1ccc(NC(=O)C2CCN(S(=O)(=O)c3ccc4c(c3)NC(=O)C(C)S4)CC2)cc1C (configuration not stated)	-1.2	8.3	16.2	97.5*	20.7	-4.1	88.6*
O=C(CN(Cc1ccccc1Cl)C(=O)c1csnn1)NCc1ccccc1	-4.5	-2.5	13.0	-0.2	0.9	-0.2	·
COC(=O)Cn1c(CN2CCC(Cc3ccccc3)CC2)nc2c1c(=O)n(C)c(=O)n2C	2.1	3.7	1.4	56.1*	0.3	0.4	103.3*
Cc1ccc(S(=O)(=O)n2ccc3c(OCCOCCNCc4ccc(F)cc4)cccc32)cc1	-11.8	4.9	6.4	67.5*	4.4	-1.4	85.6*
CC(C)(C)CN1CCNC(=O)C1CC(=O)NCCN1CCCc2ccccc21 (configuration not stated)	-2.7	-9.8	-27.6	0.4	17.2	-5.1	·
CCCCCCc1cc2cc(C(=O)Nc3cccc(OC)c3)c(=O)oc2cc1O	-3.0	-4.5	-10.6	56.3*	6.8	-4.4	20.6*
SMILES	GRIN3A LBD mod	ADAM17 inh	ADAM10 inh	MPTP inh	SKN-1 block	MT1-MMP act inh	MPTP counter	others
Cc1nc(Oc2ccccc2)c2ccsc2n1	-2.7	-2.8	1.9	-0.2	7.2	1.1	·
Cc1ccc(NC(=O)CSc2ncnc3ccccc23)cc1S(=O)(=O)N1CCCCC1	-11.2	3.0	-9.5	78.7*	7.6	-9.1	71.3*
CCOP(=O)(OCC)c1nc(-c2ccc(Cl)cc2)oc1NCc1ccccc1	-4.9	-82.6	-323.3	-0.8	-8.4	-3.1	·
COc1ccc(NC(=O)C2C(c3ccccc3)C2(Cl)Cl)cc1 (configuration not stated)	-5.5	3.0	6.0	30.8	-2.8	-2.4	·
Cc1cccc(NC(=O)Nc2ccc3c(c2)CCC3)c1	15.6*	0.4	-4.1	80.2*	9.5	0.9	77.2*
CC(C)[C@@H](NC(=O)C1CCN(C(=O)[C@@H]2CCCN2C(=O)OC(C)(C)C)CC1)C(=O)NCc1ccc(F)cc1	-0.5	-0.4	-3.7	-0.5	-0.9	5.4	·
Cc1cc(C)c(C)c(S(=O)(=O)N2CCN(c3ncnc4ccccc34)CC2)c1C	-2.3	-2.1	-22.1	76.1*	-12.6	-4.6	104.5*
Cc1ccc(OCCSc2nnc(-c3cccs3)n2C)cc1	0.2	-6.7	2.7	1.5	-3.3	-5.5	·
NC1=NC[C@H](c2ccccc2)N1CCCCC1CCCCC1	-4.8	-1.1	0.7	81.2*	0.4	-8.2	37.0*
C=CCN1C(=O)[C@@H](CC(=O)N2CCC(c3ccccc3)CC2)[C@]2(C(=O)OC)CCCCC=C12	·	0.9	1.1	·	·	·	·
COc1ccc2nc(NC(=O)Nc3ccccc3OC)sc2c1	-2.1	1.1	4.1	0.7	14.7	-3.9	·
CC(C)CC(=O)NC(c1ccccc1Cl)c1c(O)ccc2ccccc12 (configuration not stated)	-2.5	-2.0	-23.6	76.3*	-2.5	-25.8	85.5*
COc1cccc(/C=N/NC(=O)CSc2nnc(C)n2-c2ccccc2)c1O	-1.7	3.3	-0.5	-2.4	-32.9	3.8	·
CCN(CC)C(=S)Nc1ccc(Cl)c(Cl)c1	0.2	-2.7	-3.6	71.4*	9.4	-10.7	58.6*
O=C(NNC(=S)Nc1ccc(Cl)c(Cl)c1)c1cccc([N+](=O)[O-])c1	21.5*	6.3	13.1	70.4*	0.6	0.6	52.0*
NCCc1c(-c2ccccc2)n(-c2ccccc2)c2ccccc12	-3.8	-7.0	-6.3	78.8*	7.8	1.4	-13.9
CC(C)(C)C(=O)NC(=S)NNC(=O)c1ccc(-c2ccccc2)cc1	-8.5	·	·	93.5*	-9.4	-10.1	22.6*
S=C(NCc1cccs1)Nc1cccc(Cl)c1	1.5	·	·	91.4*	-7.6	5.3	98.5*
COc1ccc(C(C(=O)NC2CCCCC2)N(C(=O)c2ccccn2)c2cccnc2)c(OC)c1 (configuration not stated)	-0.3	0.1	-6.9	-0.1	8.0	-1.5	·
